Broadly, the Km is the substrate concentration at which the rate is half of its maximum. As a reminder, the kcat is the maximal rate divided by the concentration of active sites. A word on the kcat/KM: it is the second-order rate constant that governs catalysis at low substrate concentration. In general, Ki refers to a dissociation constant, usually derived from enzyme kinetics or from competition with a known ligand.

Like-named read-outs stand apart in the source and are kept apart here. Marks after values point to notes of the source that are not given here.

The values that follow come from paper PMC4338581 (Bioorganic & medicinal chemistry letters, 2014).

The test system of one series is albumin. The settings on record: ref [26]; cited from earlier work.
Series [1] addresses T1, MMP-2 (Homo sapiens, UniProt P08253).
T1 sequence (P08253 110-660): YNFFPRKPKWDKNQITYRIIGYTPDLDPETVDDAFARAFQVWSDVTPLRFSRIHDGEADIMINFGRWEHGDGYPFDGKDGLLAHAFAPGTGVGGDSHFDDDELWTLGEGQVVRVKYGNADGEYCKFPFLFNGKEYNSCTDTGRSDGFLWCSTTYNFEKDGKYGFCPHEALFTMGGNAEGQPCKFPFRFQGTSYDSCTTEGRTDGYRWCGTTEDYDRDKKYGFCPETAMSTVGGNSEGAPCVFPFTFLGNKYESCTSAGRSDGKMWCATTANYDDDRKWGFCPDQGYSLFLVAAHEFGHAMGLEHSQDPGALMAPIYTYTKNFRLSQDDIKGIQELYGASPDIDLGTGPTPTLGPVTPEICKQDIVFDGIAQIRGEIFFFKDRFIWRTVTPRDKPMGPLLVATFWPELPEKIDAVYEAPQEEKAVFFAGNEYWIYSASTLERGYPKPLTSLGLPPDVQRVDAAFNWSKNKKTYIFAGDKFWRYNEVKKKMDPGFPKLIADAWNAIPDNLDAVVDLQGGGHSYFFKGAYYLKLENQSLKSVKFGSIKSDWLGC
The settings on record: ref [23]; cited from earlier work.

The target in series [2] is T2, MMP-9 (Homo sapiens, UniProt P14780). The settings on record: ref [23]; cited from earlier work.
T2 sequence (P14780 94-707): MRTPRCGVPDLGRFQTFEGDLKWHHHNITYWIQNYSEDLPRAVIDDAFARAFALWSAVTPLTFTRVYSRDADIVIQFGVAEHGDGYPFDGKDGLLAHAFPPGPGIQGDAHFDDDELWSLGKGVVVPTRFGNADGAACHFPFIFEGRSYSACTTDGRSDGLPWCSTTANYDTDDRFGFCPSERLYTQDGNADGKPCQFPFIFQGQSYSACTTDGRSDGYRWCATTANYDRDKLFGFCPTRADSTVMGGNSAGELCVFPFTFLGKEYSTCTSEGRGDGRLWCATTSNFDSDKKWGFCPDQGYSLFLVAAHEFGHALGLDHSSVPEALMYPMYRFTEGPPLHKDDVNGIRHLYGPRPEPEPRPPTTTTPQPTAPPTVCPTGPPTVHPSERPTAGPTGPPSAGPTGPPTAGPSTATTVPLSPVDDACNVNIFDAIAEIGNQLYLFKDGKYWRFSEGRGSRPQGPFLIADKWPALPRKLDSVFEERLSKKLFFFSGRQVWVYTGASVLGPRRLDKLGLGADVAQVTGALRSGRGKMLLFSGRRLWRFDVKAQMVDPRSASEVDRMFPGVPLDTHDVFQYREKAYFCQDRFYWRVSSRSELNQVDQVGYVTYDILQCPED
Series [3] relates to gelatinases (MMP-2 and MMP-9) versus other MMP family members. The settings on record: ref [23], [24]; cited from earlier work.
The conditions of series [4]: ref [23]; cited from earlier work.
The subject of another series is HT-1080 xenografts. The note with it: ref [19], cited from earlier work.
The target in a further series is MMP-7. The note with it: ref [37]; cited from earlier work.
Series [5] is described as follows: Triple-helix melting temperature. Type of series: physicochemical. The settings on record: from fluorescence melting curves; Table 1.
In series [6] the target is T2, MMP-9. In words: Enzyme kinetics. Type of series: biochemical. The settings on record: λexcitation = 780 nm, λemission = 810 nm; for kcat: Michaelis-Menten; for Km: ± standard error of the mean.
The target in series [7] is T1, MMP-2. In words: Enzyme kinetics. In kind it is biochemical. The note with it: λexcitation = 780 nm, λemission = 810 nm; for kcat: Michaelis-Menten; for Km: ± standard error of the mean.
A short description of series [8]: Fluorescence quenching efficiency, intact vs completely hydrolyzed. Type of series: physicochemical. The settings on record: from variable temperature absorbance spectra and variable temperature fluorescence melting curves.
The test system of series [9] is gelatinases (MMP-2 and MMP-9) versus other MMP family members. In words: Substrate selectivity for gelatinases within the MMP family. In kind it is biochemical. The settings on record: authors' summary statement.
For series [10], the system named is HT-1080 xenografted tumors (gelatinase activity). In words: FMT imaging of mice bearing HT-1080 fibrosarcoma xenografts. The settings on record: 2 nmol i.v.
A short description of series [11]: Variable temperature absorbance spectra. In kind it is physicochemical. The settings on record: room temperature, PBS. An outline of the steps: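 Dye-labelled triple-helical peptide conjugates in PBS; absorbance spectra recorded across a range of temperatures. Quenching efficiency was derived from these spectra together with variable-temperature fluorescence melting curves.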

On to `CC1(C)C(/C=C/C=C/C=C/C=C2/N(CCC(=O)O)c3ccc4ccccc4c3C2(C)C)=[N+](CCC(=O)O)c2ccc3ccccc3c21.[Br-]` [cypate], for which, in the series on albumin, the “binding affinity to albumin” value is “good binding affinity”.
Take “(GPO)5GPK(Mca)GPPG~VVGEK(Dnp)GEN(GPO)5-NH2 [fTHP]”: on MMP-2 [1], the Michaelis-Menten constant (Km) is 4.4 µM, the kcat is 0.061 s⁻¹ and the kcat/KM is 14 × 10^3 s^−1M^−1. In addition, at MMP-9 [2], the Michaelis constant (Km) was 8.1 µM, the turnover number (kcat) is 0.044 s⁻¹ and the kcat/KM is recorded as 5.4 × 10^3 s^−1M^−1. In addition, in series [3], the “kcat/KM for gelatinases relative to other MMP family members” value was “more than 10 fold”. In series [4], the TM is 45.0 °C.
For `CC1(C)SCCN(S(=O)(=O)c2ccc(Oc3ccncc3)cc2)[C@H]1C(=O)NO` [Prinomastat, reference compound], the “reduction of tumor-associated fluorescence on co-administration” value in the series with HT-1080 xenografts (with MMPSense, HT-1080 xenografts) is on record as 2.5 fold. In addition, on MMP-7, the Ki was 54 nM.
Regarding “(GPO)5GPKGPPG~VVGEK(PEG2-cypate)GEQ(GPO)5 [cypate3-(PEG)2-THP]”, the TM in [5] is 45.5^b °C. Besides, the kcat/KM with MMP-9 [6] was 9100 M⁻¹ s⁻¹; with MMP-9 [6] (Table 1) it was 9.1 × 10^3 s^−1M^−1; in the series with MMP-2 [7], 9100 M⁻¹ s⁻¹; in the series with MMP-2 [7] (Table 1), 9.1 × 10^3 s^−1M^−1. Further, the catalytic constant (kcat) stood at 0.202 s⁻¹ with MMP-9 [6] and 0.099 s⁻¹ in the series with MMP-2 [7]. Besides, the Km in the series with MMP-9 [6] came out at 22.2 µM; with MMP-2 [7] it was 10.9 µM. The “quenching efficiency, comparison with and without PEG spacer” value in series [8] is listed as “similar”.
As to “(GPO)5GPKGPPG~VVGEK(cypate)GEQ(GPO)5 [cypate3-THP]”, the TM in [5] was 50.5^b °C. Further, in the series with MMP-9 [6], the kcat/KM is 6400 M⁻¹ s⁻¹, the kcat was 0.142 s⁻¹ and the Michaelis-Menten constant (Km) was 22.3 µM. The kcat/KM with MMP-9 [6] (Table 1) was 6.4 × 10^3 s^−1M^−1. In the series with MMP-2 [7], the catalytic efficiency (kcat/KM) came out at 6800 M⁻¹ s⁻¹, the catalytic constant (kcat) was found to be 0.056 s⁻¹ and the Michaelis-Menten constant (Km) was determined as 8.19 µM. Also, the kcat/KM with MMP-2 [7] (Table 1) was 6.8 × 10^3 s^−1M^−1. Also, in series [9], the selectivity of hydrolysis entry is “efficiently hydrolyzed selectively by MMP-2 and -9”. In series [8], the “quenching efficiency, comparison with and without PEG spacer” value is given as “similar”. For the same compound, the “average tumor to background ratio” value in series [10] (4 hours post-injection, n = 3) came to 10.2. Also, the clearance of fluorescence entry in series [10] (after 24 h) is given as “slowly cleared from most tissues after 24 h”. For the same compound, the “time of peak normalized fluorescence intensity” value in series [10] (post-injection, n = 3) amounted to 4 h. For the same compound, in series [10] (abstract), the “fluorescence enhancement within the tumor” value is given as “significant fluorescence enhancement within the tumor”. Further, the “normalized tumor fluorescence intensity” value in series [10] (pmol cypate/mm^3 tumor volume, 1 hour post-injection, n = 3) was “relatively low”. In [11], the “additional absorption peak (aggregate)” value came out at 710 nm and the main absorption peak turned out to be 780 nm. In series [11] (300 nM, up to 1.5 μM), the aggregation result is “significant intramolecular H-aggregation”.
As to PLGVR [MMPSense], the “visualization of HT-1080 xenografts” value with HT-1080 xenografts (NIR reflectance imaging) was “enabled the visualization of the HT-1080 xenografts”.
